Results filed as inconclusive are left out.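 The calls were made as follows, unless noted: active = inhibition over a set limit, the all-compound mean plus 3 SD, in both replicate runs; inconclusive = over that limit in just one replicate run; inactive = at or under that limit in both runs.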
Tests used:
[1] = OD615 S. cerevisiae growth inhibition, permissive medium, pilot counter-assay, permissive growth control for S. cerevisiae lifespan shortening project (AID 705;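 active = growth inhibition above 25% in both replicates, a cutoff set 3 SD above the mean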); conditions: OD615, 24 h, at 10 µM, stronger effect = higher value
Procedure, shortened: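 System: Engineered DeaD yeast | Buffer or medium: SC raffinose/galactose permissive medium | Incubation: Cells pre-grown 4 h, then 24 h compound exposure, 30 °C humidified | Measured by: Absorbance (optical density) at 615 nm | Read-out: Reduction in yeast growth (OD615)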

[2] = Restrictive medium S. cerevisiae growth inhibition, OD615, pilot screen of yeast lifespan reduction project, restrictive growth control (AID 706;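 active = growth inhibition above a set limit, 3 SD over mean compound inhibition, in both replicates, cut at about 43% in these data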;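 also: modified DeaD lifespan yeast strain shifted to restrictive glucose medium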); conditions: OD615, 48 h, at 10 µM, stronger effect = higher value
Procedure, shortened: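 Material: modified S. cerevisiae; Medium: glucose-based CSMM-D restrictive medium; Compound dosing: one concentration, 10 µM final, 0.25% DMSO; Incubation: 48 h compound exposure at 30 °C; Measured by: OD615.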

[3] = viability gain of MRP-1-high H69AR cells under doxorubicin, pilot screen, MRP-1 activator project, CellTiter-Glo, duplicate (AID 807;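 active = viability increase at or above a cutoff of the median across tested compounds plus 3 SD, cut at about 8.5% in these data, passing the limit was not always enough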;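 also: compound pretreatment 18-22 h then 72 h combined with doxorubicin; 0% = doxorubicin alone and 100% = vehicle without doxorubicin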); conditions: H69AR viability with doxorubicin, CellTiter-Glo luminescence; at 10 µM; stronger effect = higher value
[4] = growth suppression of beta-catenin knockout HCT116, pilot screen, human colon tumor cells (AID 823;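 active = cell viability at or below a set limit in both duplicate runs, the limit being the all-compound median minus 4 SD, cut at about 23% in these data, passing the limit was not always enough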;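 also: 0% = wells killed by 20 µM Hyamine and 100% = untreated DMSO cell wells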); conditions: CellTiter-Glo, 60 h, at 10 µM, stronger effect = lower value
[5] = growth suppression of PTEN-deleted HCT116, pilot screen, cell-based, HCT116 clonal line, CellTiter-Glo (AID 824;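 active = viability at or below 27.92% in each of two runs, the all-compound median minus 4 SD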;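 also: 0% = 20 µM Hyamine control and 100% = vehicle cell control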); conditions: 60 h, at 10 µM, stronger effect = lower value
[6] = inhibitors of the yeast RAM network, pilot screen, dse1pr::URA3 reporter, 5-FOA selection (AID 869);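 also: 0% = DMSO wells with no growth and 100% = 10 µM 1-NA-PP1 with full growth; RAM network block rescues cells from 5-FOA so hits raise OD615 growth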; conditions: S. cerevisiae dse1pr::URA3 5-FOA growth, OD615, 2 d; at 10 µM; stronger effect = higher value; strain carries analog-sensitive mutant Cbk1 kinase
[7] = RAM signaling pathway blockade in yeast – S. cerevisiae, Pdr1DBD-CYC8 efflux-inhibited sensitized strain, primary screen (AID 1298;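 active = RAM network inhibition above 8.4% in each of two replicates, 3 SD over the compound average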;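 also: 0% = DMSO untreated cells without growth and 100% = 10 µM 1-NA-PP1 full growth; higher means more yeast growth rescued from 5-FOA killing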); conditions: S. cerevisiae cbk1-as DSE1-URA3 strain, 5-FOA growth OD615, 2 d; at 50 µM; stronger effect = higher value

CCOC(=O)N1CCN(C(=O)c2ccc3c(c2)N(CC)CCS3)CC1
inactive: growth inhibition [1] -2.54% | growth inhibition [2] 2.25% | viability increase [3] -0.26% | viability [4] 101% | viability [5] 97% | inhibition [6] 1.89% | RAM network inhibition [7] -1.13%

CCOC(=O)c1nnn(-c2nonc2N)c1-c1ccccc1
inactive: growth inhibition [1] -8.1% | growth inhibition [2] 7.27% | viability increase [3] -0.46% | viability [4] 98.7% | viability [5] 103% | inhibition [6] 2.83% | RAM network inhibition [7] 5.09%

O=S(=O)(NCCOCCNS(=O)(=O)c1ccccc1)c1ccccc1
inactive: growth inhibition [1] -6.38% | growth inhibition [2] -1.27% | viability increase [3] 0.8% | viability [4] 91.2% | viability [5] 96.1% | inhibition [6] 0.05% | RAM network inhibition [7] 1.94%

CCOc1ccc(Cn2nnc(C(=O)NCc3ccccc3)c2N)cc1
inactive: growth inhibition [1] 2.25% | growth inhibition [2] 3.87% | viability increase [3] 2.17% | viability [4] 93.2% | viability [5] 85.5% | inhibition [6] 0.395% | RAM network inhibition [7] 3.74%

Cc1cc(C(=O)N2CCN(C(c3ccccc3)c3ccccc3)CC2)on1
inactive: growth inhibition [1] -11.2% | growth inhibition [2] -5.41% | viability increase [3] 0.42% | viability [4] 89.7% | viability [5] 76.7% | inhibition [6] 2.04% | RAM network inhibition [7] 3.7%

C=CCNc1nc2c(c(=O)[nH]c(=O)n2C)n1Cc1cccc(C)c1
inactive: growth inhibition [1] 2.89% | growth inhibition [2] 2.92% | viability increase [3] -1.47% | viability [4] 102% | viability [5] 87.5% | inhibition [6] 2.04% | RAM network inhibition [7] 5.89%

N#Cc1nc(-c2ccccc2Cl)oc1NCC1CCCO1 (stereo not given)
inactive: growth inhibition [1] -2.88% | growth inhibition [2] 8.84% | viability increase [3] 0.31% | viability [4] 91.1% | viability [5] 86.8% | inhibition [6] 1.48% | RAM network inhibition [7] 1.33%

CC1(C)CC2(CC(C)(C)N1)OC(=O)N1CCc3ccccc3C12C (stereo not given)
inactive: growth inhibition [1] -4.17% | growth inhibition [2] -7.5% | viability increase [3] -1.65% | viability [4] 106% | viability [5] 97.9% | inhibition [6] 2.3% | RAM network inhibition [7] 6.97%

O=C(CCCCCN1C(=O)C2C3C=CC(C3)C2C1=O)Nc1nccs1 (stereo not given)
inactive: growth inhibition [1] -3.44% | growth inhibition [2] -2.41% | viability increase [3] -1.31% | viability [4] 100% | viability [5] 91.5% | inhibition [6] 0.215% | RAM network inhibition [7] 4.28%

CCOC(=O)CN1CC23C=CC(O2)C(C(=O)NCc2ccccc2OC)C3C1=O (stereo not given)
inactive: growth inhibition [1] 1.34% | growth inhibition [2] 8.84% | viability increase [3] -3.18% | viability [4] 103% | viability [5] 102% | inhibition [6] 2.3% | RAM network inhibition [7] 0.15%

Cc1ccc(N(C(=O)CC2NC(=O)NC2=O)C2(C(=O)NC3CCCC3)CCCCC2)cc1 (stereo not given)
inactive: growth inhibition [1] -9.96% | growth inhibition [2] -19.7% | viability increase [3] -1.56% | viability [4] 95.2% | viability [5] 93.7% | inhibition [6] -0.23% | RAM network inhibition [7] 3.14%

O=C(Cn1c(=O)oc2cc(S(=O)(=O)N3CCOCC3)ccc21)N1CCc2ccccc2C1
inactive: growth inhibition [1] -5.1% | growth inhibition [2] -8.57% | viability increase [3] -2.45% | viability [4] 103% | viability [5] 93.8% | inhibition [6] 2.44% | RAM network inhibition [7] 4.35%

COc1ccc(CN2CCNC(=O)C2CC(=O)O)cc1OC (stereo not given)
inactive: growth inhibition [1] -14.2% | growth inhibition [2] -7.95% | viability increase [3] 1.18% | viability [4] 105% | viability [5] 101% | inhibition [6] 0.38% | RAM network inhibition [7] -0.52%

Oc1ccc(Br)cc1-c1nc2cnccn2c1NC1CCCC1
inactive: growth inhibition [1] -11.9% | growth inhibition [2] 1.74% | viability increase [3] -7.32% | viability [4] 55.5% | viability [5] 54.6% | inhibition [6] -0.895% | RAM network inhibition [7] -1.71%

O=C(CCc1ccccc1)N1CCN(CCO)CC1
inactive: growth inhibition [1] -4.45% | growth inhibition [2] 9.8% | viability increase [3] 0.6% | viability [4] 101% | viability [5] 110% | inhibition [6] 0.715% | RAM network inhibition [7] 3.71%

Reference: PubChem BioAssay
